Test results as given in ChEMBL document CHEMBL1275556, “High prevalence of plasmid-mediated quinolone resistance genes qnr and aac(6')-Ib-cr in clinical isolates of Enterobacteriaceae from nine teaching hospitals in China” (2008).
≈ marks a conversion by molar mass, not a printed value.

Tests used:
Citrobacter freundii [1] = experiment: Antimicrobial activity against aac(6')-Ib-cr-positive Citrobacter freundii JN1 harboring GyrA T83I, ParC S80I mutant, wild-type GyrB and qnrA genes by agar dilution method in presence of clavulanic acid; type: functional
Outline: (§1)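 MICs were determined by the CLSI agar dilution method (M7-A7) and interpreted against CLSI M100-S17 breakpoints.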

Enterobacter cloacae [2] = experiment: Antimicrobial activity against aac(6')-Ib-cr-negative Enterobacter cloacae FJ61 harboring GyrA S83I, GyrA D87A, ParC S80I mutant, wild-type GyrB and qnrS genes by agar dilution method in presence of clavulanic acid; type: functional
Outline: (§2)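 MICs measured by CLSI agar dilution (M7-A7) and interpreted against CLSI M100-S17 breakpoints. Strains were clinical Enterobacteriaceae isolates or the azide-resistant E. coli J53 recipient.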

Klebsiella pneumoniae [3] = experiment: Antimicrobial activity against aac(6')-Ib-cr-positive Klebsiella pneumoniae JN41 harboring GyrA S83I, ParC S80I mutant, wild-type GyrB and qnrB genes by agar dilution method in presence of clavulanic acid; type: functional
Outline: (§3)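 MICs were determined by CLSI agar dilution (M7-A7) and interpreted by CLSI M100-S17 breakpoints. The curator's line names the β-lactamase inhibitor added.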

Citrobacter freundii [4] = experiment: Antimicrobial activity against aac(6')-Ib-cr-negative Citrobacter freundii JN64T harboring qnrA gene by agar dilution method in presence of clavulanic acid; type: functional
Outline: (§4)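 Transconjugants came from conjugation of qnr and/or aac(6')-Ib-cr-carrying donors with azide-resistant E. coli J53. […] MICs were determined by CLSI agar dilution (M7-A7) and interpreted by M100-S17.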

Klebsiella pneumoniae [5] = experiment: Antimicrobial activity against aac(6')-Ib-cr-positive Klebsiella pneumoniae GZ40T harboring qnrB gene by agar dilution method in presence of clavulanic acid; type: functional; outline: as §4
Klebsiella pneumoniae [6] = experiment: Antimicrobial activity against aac(6')-Ib-cr-positive Klebsiella pneumoniae JN41T harboring qnrB gene by agar dilution method in presence of clavulanic acid; type: functional; outline: as §4
Klebsiella pneumoniae [7] = experiment: Antimicrobial activity against aac(6')-Ib-cr-positive Klebsiella pneumoniae SY26 harboring GyrA S83I, ParC S80I mutant, wild-type GyrB and qnrB genes by agar dilution method in presence of clavulanic acid; type: functional; outline: as §2
Escherichia coli [8] = experiment: Antimicrobial activity against aac(6')-Ib-cr-positive Escherichia coli FJ3T harboring wild-type GyrA, ParC, GyrB and qnrB genes by agar dilution method
Klebsiella pneumoniae [9] = experiment: Antimicrobial activity against aac(6')-Ib-cr-positive Klebsiella pneumoniae JN41T harboring qnrB gene by agar dilution method; type: functional
Outline: (§5)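 Transconjugants were made by conjugating a qnr/aac(6')-Ib-cr donor with azide-resistant E. coli J53. Selection used Trypticase soy agar with sodium azide 150 µg/ml and sulfamethoxazole 180 µg/ml. […] MICs were read by CLSI agar dilution (M7-A7) and interpreted per M100-S17.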

Klebsiella pneumoniae [10] = experiment: Antimicrobial activity against aac(6')-Ib-cr-positive Klebsiella pneumoniae JN41 harboring GyrA S83I, ParC S80I mutant, wild-type GyrB and qnrB genes by agar dilution method; type: functional
Outline: (§6)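 MICs were determined on clinical isolates by CLSI agar dilution (M7-A7) and interpreted against CLSI M100-S17 breakpoints.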

Citrobacter freundii [11] = experiment: Antimicrobial activity against aac(6')-Ib-cr-positive Citrobacter freundii JS33T harboring qnrA gene by agar dilution method; type: functional; outline: as §1
Klebsiella pneumoniae [12] = experiment: Antimicrobial activity against aac(6')-Ib-cr-negative Klebsiella pneumoniae SY22T harboring qnrS gene by agar dilution method; type: functional; outline: as §1
Citrobacter freundii [13] = experiment: Antimicrobial activity against aac(6')-Ib-cr-positive Citrobacter freundii JS33 harboring GyrA T83I mutant, wild-type ParC, GyrB, qnrA and qnrB genes by agar dilution method in presence of clavulanic acid; type: functional; outline: as §3
Klebsiella pneumoniae [14] = experiment: Antimicrobial activity against aac(6')-Ib-cr-positive Klebsiella pneumoniae WH99T harboring qnrB gene by agar dilution method in presence of clavulanic acid; type: functional; outline: as §4
Enterobacter cloacae [15] = experiment: Antimicrobial activity against aac(6')-Ib-cr-positive Enterobacter cloacae FJ63T harboring qnrS gene by agar dilution method; type: functional
Enterobacter cloacae [16] = experiment: Antimicrobial activity against aac(6')-Ib-cr-negative Enterobacter cloacae FJ67T harboring qnrS gene by agar dilution method in presence of clavulanic acid; type: functional; outline: as §4
Enterobacter cloacae [17] = experiment: Antimicrobial activity against aac(6')-Ib-cr-positive Enterobacter cloacae FJ63 harboring GyrA S83I, GyrA D87A, ParC S80I mutant, wild-type GyrB and qnrS genes by agar dilution method in presence of clavulanic acid; type: functional; outline: as §1
Klebsiella pneumoniae [18] = experiment: Antimicrobial activity against aac(6')-Ib-cr-positive Klebsiella pneumoniae WH99 harboring wild-type GyrA, ParC, GyrB and qnrB genes by agar dilution method; type: functional; outline: as §6
Enterobacter cloacae [19] = experiment: Antimicrobial activity against aac(6')-Ib-cr-negative Enterobacter cloacae GZ51T harboring qnrA gene by agar dilution method; type: functional
Citrobacter freundii [20] = experiment: Antimicrobial activity against aac(6')-Ib-cr-positive Citrobacter freundii TJ15T harboring wild-type GyrA, ParC, GyrB genes by agar dilution method; type: functional; outline: as §1
Citrobacter freundii [21] = experiment: Antimicrobial activity against aac(6')-Ib-cr-positive Citrobacter freundii TJ15T harboring wild-type GyrA, ParC, GyrB genes by agar dilution method in presence of clavulanic acid; type: functional; outline: as §1
Citrobacter freundii [22] = experiment: Antimicrobial activity against aac(6')-Ib-cr-positive Citrobacter freundii JS33 harboring GyrA T83I mutant, wild-type ParC, GyrB, qnrA and qnrB genes by agar dilution method in presence of Tazobactam; type: functional; outline: as §1
Klebsiella pneumoniae [23] = experiment: Antimicrobial activity against aac(6')-Ib-cr-positive Klebsiella pneumoniae JN132T harboring qnrB gene by agar dilution method in presence of Tazobactam; type: functional
Outline: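 Transconjugants came from conjugation of qnr and/or aac(6')-Ib-cr donors into azide-resistant E. coli J53. […] MICs were measured by CLSI agar dilution (M7-A7) and interpreted per M100-S17.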

Klebsiella pneumoniae [24] = experiment: Antimicrobial activity against aac(6')-Ib-cr-positive Klebsiella pneumoniae WH99 harboring wild-type GyrA, ParC, GyrB and qnrB genes by agar dilution method in presence of Tazobactam; type: functional; outline: as §2
Escherichia coli [25] = experiment: Antimicrobial activity against Escherichia coli J53 harboring wild-type GyrA, ParC, GyrB genes by agar dilution method in presence of beta-lactamase inhibitor Tazobactam; type: functional; outline: as §2
Enterobacter cloacae [26] = experiment: Antimicrobial activity against aac(6')-Ib-cr-negative Enterobacter cloacae GZ51 harboring qnrA gene by agar dilution method in presence of Tazobactam; type: functional; outline: as §1
Citrobacter freundii [27] = experiment: Antimicrobial activity against aac(6')-Ib-cr-positive Citrobacter freundii JS33T harboring qnrA gene by agar dilution method in presence of Tazobactam; type: functional; outline: as §1
Escherichia coli [28] = experiment: Antimicrobial activity against aac(6')-Ib-cr-negative Escherichia coli PU12 harboring GyrA S83L mutant, wild-type GyrB, ParC and qnrS genes by agar dilution method in presence of Tazobactam; type: functional; outline: as §2
Klebsiella pneumoniae [29] = experiment: Antimicrobial activity against aac(6')-Ib-cr-positive Klebsiella pneumoniae SY26 harboring GyrA S83I, ParC S80I mutant, wild-type GyrB and qnrB genes by agar dilution method in presence of Tazobactam; type: functional; outline: as §2
Citrobacter freundii [30] = experiment: Antimicrobial activity against aac(6')-Ib-cr-positive Citrobacter freundii JN1T by agar dilution method in presence of Tazobactam; type: functional
Outline: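 MIC by CLSI agar dilution (M7-A7), with categories interpreted per CLSI M100-S17.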

Klebsiella pneumoniae [31] = experiment: Antimicrobial activity against aac(6')-Ib-cr-positive Klebsiella pneumoniae JN41T harboring qnrB gene by agar dilution method in presence of Tazobactam; type: functional; outline: as §5

Molecule `CO/N=C(\C(=O)N[C@@H]1C(=O)N2C(C(=O)O)=C(COC(C)=O)CS[C@H]12)c1csc(N)n1` [CEFOTAXIME] has an MIC (Citrobacter freundii [1]) of 128 µg/mL, an MIC (Enterobacter cloacae [2]) of 8 µg/mL and an MIC (Klebsiella pneumoniae [3]) of 0.032 µg/mL. The MIC (Citrobacter freundii [4]) was 0.064 µg/mL, the MIC (Klebsiella pneumoniae [5]) was 0.032 µg/mL and the MIC (Klebsiella pneumoniae [6]) was 0.032 µg/mL. For the same molecule, the MIC (Klebsiella pneumoniae [7]) was 8 µg/mL, the MIC (Escherichia coli [8]) was 64 µg/mL (≈ 141 µM) and the MIC (Klebsiella pneumoniae [9]) was 16 µg/mL (≈ 35.1 µM). The MIC (Klebsiella pneumoniae [10]) was 32 µg/mL (≈ 70.3 µM), the MIC (Citrobacter freundii [11]) was 0.125 µg/mL (≈ 0.274 µM) and the MIC (Klebsiella pneumoniae [12]) was 0.5 µg/mL (≈ 1.1 µM). It also gave an MIC (Citrobacter freundii [13]) of 64 µg/mL, an MIC (Klebsiella pneumoniae [14]) of 0.064 µg/mL and an MIC (Enterobacter cloacae [15]) of 32 µg/mL (≈ 70.3 µM). The MIC (Enterobacter cloacae [16]) was 0.032 µg/mL, the MIC (Enterobacter cloacae [17]) was 1 µg/mL and the MIC (Klebsiella pneumoniae [18]) was 32 µg/mL (≈ 70.3 µM). It also gave an MIC (Enterobacter cloacae [19]) of 32 µg/mL (≈ 70.3 µM), an MIC (Citrobacter freundii [20]) of 0.125 µg/mL (≈ 0.274 µM) and an MIC (Citrobacter freundii [21]) of 0.125 µg/mL.

Work on `CCN1CCN(C(=O)N[C@@H](C(=O)N[C@@H]2C(=O)N3[C@@H]2SC(C)(C)[C@@H]3C(=O)O)c2ccccc2)C(=O)C1=O` [PIPERACILLIN] yielded an MIC (Citrobacter freundii [22]) of 8 µg/mL, an MIC (Klebsiella pneumoniae [23]) of 4 µg/mL and an MIC (Klebsiella pneumoniae [24]) of 8 µg/mL. For the same molecule, the MIC (Escherichia coli [25]) was 1 µg/mL, the MIC (Enterobacter cloacae [26]) was 2 µg/mL and the MIC (Citrobacter freundii [27]) was 4 µg/mL. For the same molecule, the MIC (Escherichia coli [28]) was 1 µg/mL, the MIC (Klebsiella pneumoniae [29]) was 16 µg/mL and the MIC (Citrobacter freundii [30]) was 2 µg/mL. The MIC (Klebsiella pneumoniae [31]) was 2 µg/mL.
